Published values collected from several papers.
Protocols differ between the studies behind these lines.
PIK3CA E545A: Phosphatidylinositol 4,5-bisphosphate 3-kinase catalytic subunit alpha isoform (PIK3CA, Homo sapiens, UniProt P42336, E545A)
PIK3CA E545K: Phosphatidylinositol 4,5-bisphosphate 3-kinase catalytic subunit alpha isoform (PIK3CA, Homo sapiens, UniProt P42336, E545K)
PIK3CA I800L: Phosphatidylinositol 4,5-bisphosphate 3-kinase catalytic subunit alpha isoform (PIK3CA, Homo sapiens, UniProt P42336, I800L)
PIK3CA M1043I: Phosphatidylinositol 4,5-bisphosphate 3-kinase catalytic subunit alpha isoform (PIK3CA, Homo sapiens, UniProt P42336, M1043I)
PIK3CA: Phosphatidylinositol 4,5-bisphosphate 3-kinase catalytic subunit alpha isoform (PIK3CA, Homo sapiens, UniProt P42336)
PIK3CA Q546K: Phosphatidylinositol 4,5-bisphosphate 3-kinase catalytic subunit alpha isoform (PIK3CA, Homo sapiens, UniProt P42336, Q546K)

CC1CCCN1c1nccc(-c2cnn3ncccc23)n1 (stereo not drawn) — remaining binding (PIK3CA E545A; binding; 1 µM): 83%
c1cncc(-c2cccc(Nc3nccc(NC4CCCCC4)n3)c2)c1 — remaining binding (PIK3CA E545A; binding; competition with immobilised ligand; 10 µM): 80%
Cc1cnn2ncc(-c3ccnc(N(C)C)n3)c2c1 — remaining binding (PIK3CA E545K; binding; 1 µM): 82%
COc1cnc(Nc2cccc(S(N)(=O)=O)c2)nc1N1CCN(c2ccccc2)CC1 — remaining binding (PIK3CA I800L; binding; competition with immobilised ligand; 1 µM): 83%
Cc1cc(-c2cc(C(F)(F)F)ccc2O[C@H]2C[C@@]2(CNS(=O)(=O)c2ccc([N+](=O)[O-])cc2)c2ccc(F)cc2F)[nH]n1 — remaining binding (PIK3CA M1043I; cell-free assay; competition with immobilised ligand; 0.3 µM): 8.1%
N[C@@H]1CCN(c2nccc(-c3cnn4ncccc34)n2)C1 — remaining binding (PIK3CA; binding; 1 µM): 100%
CCN1CCN(Cc2ccc(C(=O)Nc3ccc(C)c(Oc4ccc5c(c4)CC(=O)N5)c3)cc2C(F)(F)F)CC1 — remaining binding (PIK3CA E545A; binding; competition with immobilised ligand; 1 µM): 71%
COc1ncc2cc3ccccc3nc2c1C#N — remaining binding (PIK3CA E545K; cell-free assay; competition with immobilised ligand; 5 µM): 100%
O=C(c1ccc(Nc2ncc(Cl)c(-c3ccc(Cl)s3)n2)cc1)N1CCC(N2CCCC2)CC1 — remaining binding (PIK3CA E545A; binding; competition with immobilised ligand; 1 µM): 100%
O=C(N1CCS(=O)(=O)CC1)N1C[C@H](c2ccc(OC(F)(F)F)cc2)C[C@H](c2nc(C3CC3)no2)C1 — remaining binding (PIK3CA Q546K; cell-free assay; competition with immobilised ligand; 1 µM): 83%
O=C(NCCCN1CCOCC1)c1ccc(Nc2ncc(Cl)c(-c3ccc(Cl)s3)n2)cc1 — remaining binding (PIK3CA Q546K; binding; competition with immobilised ligand; 1 µM): 100%
C[C@@H]1CCN(c2nccc(-c3cnn4ncccc34)n2)C1 — remaining binding (PIK3CA M1043I; binding; 1 µM): 98%
CO[C@@H](C)c1c(Nc2ccc([C@@H](N(C)C(=O)C3CCS(=O)(=O)CC3)C(F)(F)F)cc2)cnc2cc(Cl)nn12 — remaining binding (Phosphatidylinositol 4,5-bisphosphate 3-kinase catalytic subunit alpha isoform (PIK3CA, Homo sapiens, UniProt P42336, H1047L); cell-free assay; competition with immobilised ligand; 1 µM): 98%
CNC(=O)[C@@H]1CC[C@@H](n2c(-c3ccc4cnccc4c3)nc3ccc(C(=O)NCc4cccc(C(N)=O)c4)cc32)C1 — remaining binding (PIK3CA E545A; binding; competition with immobilised ligand; 1 µM): 89%
CC(C)CC(=O)N1CCc2nc(-c3ccc(Br)cc3)nc(N(C)Cc3ccccc3)c2C1 — remaining binding (Phosphatidylinositol 4,5-bisphosphate 3-kinase catalytic subunit alpha isoform (PIK3CA, Homo sapiens, UniProt P42336, E542K); cell-free assay; competition with immobilised ligand; 0.1 µM): 100%
C=CC(=O)N1CCC(C(=O)NCC(=O)N2CCN(c3nc(-c4cnc(N)nc4C(F)F)nc(N4CCOCC4)n3)CC2)CC1 — remaining binding (PIK3CA E545A; binding; competition with immobilised ligand; 1 µM): 0.5%
CNC(=O)Nc1ccc2c(c1)CC[C@@]21OC(=O)N(CC(=O)N(Cc2ccc(F)cc2)[C@@H](C)C(F)(F)F)C1=O — remaining binding (PIK3CA I800L; cell-free assay; competition with immobilised ligand; 1 µM): 83%
CN(C)c1nccc(-c2cnc3ncccn23)n1 — remaining binding (PIK3CA M1043I; binding; 1 µM): 84%
CN(c1ccnc(CNc2nc(Nc3ccc4c(c3)CC(=O)N4)ncc2C(F)(F)F)n1)S(C)(=O)=O — remaining binding (PIK3CA E545K; cell-free assay; competition with immobilised ligand; 1 µM): 100%
CN(c1nccc(-c2cnn3ncccc23)n1)C1CC1 — remaining binding (PIK3CA I800L; binding; 1 µM): 100%
CN([C@@H]1CCc2c(CC(=O)O)c3ccccc3n2C1)S(=O)(=O)c1ccc(F)cc1 — remaining binding (PIK3CA I800L; cell-free assay; competition with immobilised ligand; 1 µM): 79%
O=C(Nc1c[nH]nc1C(=O)NC1CCNCC1)c1cc(F)cc(F)c1 — remaining binding (PIK3CA; binding; competition with immobilised ligand; 1 µM): 100%
O=c1nc(-c2ccccn2)sc2ccccc12 — remaining binding (PIK3CA M1043I; cell-free assay; competition with immobilised ligand; 1 µM): 100%
C[C@@H](c1ccc(-n2cnc3c(N)ncnc32)cc1)N1CCc2nn(C)c(Cc3ccccc3)c2C1=O — remaining binding (PIK3CA E545A; binding; competition with immobilised ligand; 0.1 µM): 100%
